“And” between values parts separate entries of the source, which are not always exact repeats. Identical values can stand only once. In all, about 360,000 compounds went through this assay and about 5,400 (1.5%) were called active. What follows is part of a selection rich in actives, with near analogues and random picks from the rest. Values without a mark were called inactive.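 Rule for the calls: active = inhibition above a per-plate cutoff, the mean inhibition of test compounds on that plate plus 3 SD (cut at about 49% in these data); inactive = the rest.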

Sequence of Trace amine-associated receptor 1 (Homo sapiens) (Q96RJ0 whole entry, looked up): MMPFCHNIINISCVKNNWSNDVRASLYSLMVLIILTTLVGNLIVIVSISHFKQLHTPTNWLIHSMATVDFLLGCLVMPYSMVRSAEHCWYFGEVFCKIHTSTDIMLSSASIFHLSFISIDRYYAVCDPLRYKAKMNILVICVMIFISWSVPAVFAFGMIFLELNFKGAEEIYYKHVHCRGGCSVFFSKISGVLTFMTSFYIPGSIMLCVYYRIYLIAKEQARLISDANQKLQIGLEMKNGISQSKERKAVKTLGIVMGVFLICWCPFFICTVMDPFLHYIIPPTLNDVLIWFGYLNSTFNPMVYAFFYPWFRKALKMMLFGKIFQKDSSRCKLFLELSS

The target in the test is Trace amine-associated receptor 1 (Homo sapiens) (UniProt Q96RJ0). The test can be described thus: blockers of beta-PEA-driven TAAR1 calcium signal – Fluo-8 calcium fluorescence, CHO RD-HGA16 cells, primary screen (AID 624466).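 Note: 0% = DMSO plus EC80 beta-PEA response and 100% = DMSO alone without agonist.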 The conditions noted are these: CHO RD-HGA16 TAAR1, Fluo-8 calcium fluorescence, antagonist; at 3 µM; hits give high values. In a few lines: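 System: RD-HGA16 CHO cells with stable hTAAR1 and Gα16 | Probe or stimulus: EC80 β-phenethylamine stimulus | Dosing: 3 µM, single point | Times: Dye loading 75 min at 37 °C, then 30 min room temperature | Measured by: Fluo-8 calcium-sensitive fluorescence | Read-out basis: % inhibition of agonist calcium response | Replicates: n of 1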
Regarding `O=C1C2(Cl)C3(Cl)C4(Cl)C(Cl)(Cl)C5(Cl)C3(Cl)C1(Cl)C5(Cl)C24Cl` (stereo not given), the inhibition – broadly, the change of the read-out against control, counted positive when it falls – was 64.1% (active).
On to `Brc1ccc2c(c1)CNCc1cnnn1-2`, for which the inhibition was -22.5%.
Consider `O=c1[nH]c(=O)n(-c2ccccc2)c(O)c1C=NC12CN3CN(CN(C3)C1)C2`, for which the inhibition is 3.93%.
For the compound `COc1ccccc1-n1c(O)c(C=NC2CC2)c(=O)[nH]c1=O`, the inhibition is 5.89%.
Consider `CCN(CC)C(=O)Oc1ccc(NC(=O)N2CCOCC2)cc1`, for which the inhibition was -5.87%.
Then `CS(=O)(=O)N1CCC2CCNC2C1` (stereo not given), with -17.4%; and `O=S(=O)(c1ccccc1)N1CCC2CCNC2C1` (stereo not given), with -13.7%; and `CCCCC(=O)N/N=C/c1c(O)n(CC)c(=S)n(CC)c1=O`, with 63.8% (active).
For `COC(=O)C1=C(c2cccc(OCc3ccccc3)c2)C[C@@H]2CC[C@H]1N2C(=O)NCc1ccc(Br)cc1`, the inhibition is -0.83%.
In the case of `COc1ccc(-n2nnnc2C(c2cccc3ccccc23)N2CCC(n3c(=O)[nH]c4ccccc43)CC2)cc1` (stereo not given), the inhibition is 40.3%.
For the compound `Cc1ccc(Cn2nnnc2CN2CCC(n3nnc4ccccc43)CC2)cc1`, the inhibition is -2.23%.
As for `Cc1cc(-c2ccc(N)c(C)c2)ccc1N`, the inhibition is 6.17%.
The figure for `Oc1ccc2c3c1OC1[C@H](O)CC[C@@]4(O)[C@@H](C2)N(CC2CC2)CC[C@]314` (stereo not given in full) is -34.9% and -15.5%; for `CN(C)/C=C(\C=[N+](C)C)c1[nH]ncc1[N+](=O)[O-]` it is -2.16%.
Take `Cc1cccc(NC(=O)OC2CN3CCC2CC3)c1` (stereo not given): the inhibition was -7.58%.
Regarding `O=c1[nH]c2ccccc2n1C1CCN(C(c2ccnc3ccccc23)c2nnnn2Cc2ccccc2)CC1` (stereo not given), the inhibition is 54.6% (active).
As for `c1ccc(CCN2CCC3(CC2)OCCO3)cc1`, the inhibition is -16.1%.
As for `O=c1[nH]c2ccccc2n1C1CCN(C(c2ccccc2)c2nnnn2Cc2ccccc2)CC1` (stereo not given), the inhibition was 52.2% (active).
The figure for `O=C1NCN(c2ccccc2)C12CCN(C(c1cccs1)c1nnnn1C1CCCCC1)CC2` (stereo not given) is 8.02%.
On to `CC12CCC3C(CCC4CC(=O)CCC43C)C1CC(=NO)C2=O` (stereo not given), for which the inhibition is -3.38%.
In the case of `COc1ccc(CN2CCN(c3ccccc3F)CC2)c(OC)c1`, the inhibition is -21.7%.
In the case of `COC(=O)C1=C(c2ccccc2OCc2ccccc2)C[C@@H]2CC[C@H]1N2C(=O)NCc1ccc(OC)cc1`, the inhibition is 56.6% (active).
Then `CCC(=NCCc1ccccc1)c1c(O)n(C2CCCCC2)c(=O)[nH]c1=O`, with 60.3% (active).
Consider `O=c1[nH]c(=O)n(CCc2ccc(F)cc2)c(O)c1/C=N/N1CCCCC1`, for which the inhibition is -33.7%.
With `CC(C)c1ccc(O)c(CN2CCN(c3ccccc3)CC2)c1`, the inhibition is -1.33%.
For the compound `CC(Cc1ccccc1)NCCC(c1ccccc1)c1ccccc1` (stereo not given), the inhibition is 45.6%.
Take `COC(=O)C1=C(c2ccc(OCc3ccccc3)cc2)C[C@@H]2CC[C@H]1N2C(=O)NCc1ccc(Cl)cc1`: the inhibition is -21.6%.
With `CSc1nc2ccc(C)cc2c(=O)n1-c1cccnc1`, the inhibition was -37.6%.
As for `CCCCCCN=C(CC)c1c(O)n(CCCC)c(=O)[nH]c1=O`, the inhibition was 4.8%.
`CCOC(=O)C1SC2(C(F)(F)C(F)F)CC1(O)c1c(c(OC)c3occc3c1OC)O2` (stereo not given): the inhibition was 65.5% (active).
For the compound `CCCCCn1c(=O)c(C(=O)NCc2ccccn2)c(O)c2ccccc21`, the inhibition was 9.96%.
Take `COc1cc(C(c2c(O)c3ccccc3oc2=O)c2c(C)n(C)n(-c3ccccc3)c2=O)ccc1O` (stereo not given): the inhibition is 3.68%.
For `CC(=O)c1c(O)n(C2CCCCCC2)c(=O)[nH]c1=O`, the inhibition was -7.9%.
Then `CN1CCC(OC(=O)c2cccc(F)c2)CC1`, with -5.85%; and `CSCCC(c1nnnn1C(C)(C)C)N1CCC(n2c(=O)[nH]c3ccccc32)CC1` (stereo not given), with 52.1% (active); and `CC(Cc1ccccc1)NC=O` (stereo not given), with 74.1% (active).
For the compound `COC1=CC=C2[C@H]3Cc4ccc(OC)c5c4[C@@]2(CCN3C)C1O5` (stereo not given in full), the inhibition was -0.15%.
As to `CCC(C)NC1(c2ccccc2)CCCCC1` (stereo not given), the inhibition is -0.42%.
Regarding `CCCCC(=O)N/N=C/c1c(O)n(CCC2=CCCCC2)c(=O)[nH]c1=O`, the inhibition is -20.4%.
Then `COC(=O)C1=C(c2ccc(-c3ccccc3)c(F)c2)C[C@@H]2CC[C@H]1N2C(=O)NCc1ccc(F)cc1`, with -7.93%; and `COC(=O)C1=C(c2ccc(F)cc2OCc2ccccc2)C[C@@H]2CC[C@H]1N2C(=O)NCc1ccc2[nH]ccc2c1`, with 29.6%.
In the case of `Clc1ccc([C@@H]2CC3CCC2N3)cn1` (stereo not given in full), the inhibition is -10.7%.
Then `COC(=O)C1=C(c2ccc(Cl)c(C(F)(F)F)c2)C[C@@H]2CC[C@H]1N2C(=O)NC1CC1`, with 36.7%; and `c1cc2c(cc1CCNC1CCCCCC1)OCO2`, with -6.33%.
As to `O=C1NC(=O)C(C/C=C/c2ccccc2)C(=O)N1`, the inhibition is 9.88%.
Then `COC(=O)C1=C(c2ccc(F)cc2OCc2ccccc2)C[C@@H]2CC[C@H]1N2C(=O)NCc1ccc(C(C)(C)C)cc1`, with 12.1%; and `CCN(CC)C(=O)[C@@H]1C=C2c3cccc4[nH]c(Br)c(c34)C[C@H]2N(C)C1`, with -12.3%; and `COC(=O)C1=C(c2ccc(OCc3ccccc3)cc2)C[C@@H]2CC[C@H]1N2C(=O)NCc1cccc(F)c1`, with -9.38%.
Turning to `CC[N+]1(C)CCCC(OC(=O)C(O)(c2ccccc2)c2ccccc2)C1` (stereo not given), the inhibition is -0.72%.
Take `COC(=O)C1=C(c2ccc(F)cc2OCc2ccccc2)C[C@@H]2CC[C@H]1N2C(=O)NCc1ccc(Cl)cc1`: the inhibition was 52.3% (active).
The figure for `Cc1cc(N2CCNC[C@@H]2C)ccc1N1CC[C@H](O)C1` is -25.4%; for `OC(CNC1CCCCC1)c1ccccc1` (stereo not given) it is -11.8%; for `COc1cc(OC)cc(C(=O)NCCN2CCC3(CC2)C(=O)NCN3c2ccccc2)c1` it is -2.28%.
Then `COc1ccc2c(c1)[C@@]13CCCCC1[C@@H](C2)NCC3` (stereo not given in full), with 2.15%; and `COC(=O)C1=C(c2ccc(F)cc2OCc2ccccc2)C[C@@H]2CC[C@H]1N2C(=O)NCc1ccc(OC)c(OC)c1`, with 60.1% (active); and `c1ccc(CCNC2CCCCCC2)cc1`, with 85.7% (active).
As to `COC(=O)N1C(c2ccccc2)C1c1ccccc1` (stereo not given), the inhibition is 2.76%.
With `Cn1c(O)c(C=NCCCC(=O)O)c(=O)n(C)c1=O`, the inhibition is -5.57%.
Consider `CC(=O)Nc1ccc(C(=O)C(Cc2ccccc2)N(C)C)cc1` (stereo not given), for which the inhibition is -13.4%.
Turning to `CC(C)(C)c1ccc(OC(=O)N2CCCCC2)cc1`, the inhibition was 21.5%.
